Screening results (PubChem)
In the library only some 2.2% were active in any assay of this set; here they are far more common.
FN deposition inh = fibronectin deposition inhibition | AID 743247 | 0.086% of 350,000 active | inhibition, % at 12.6 µM | AH1F fibroblasts, Alexa488-fibronectin deposition fluorescence, overnight;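 active = mean inhibition across replicates of 30% or more, regardless of how many single replicates reach that level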;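 also: positive control wells lacked labelled fibronectin entirely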
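Assay system: AH1F fibroblasts / Quantity: 10000 cells per well / Medium: DMEM plus 2% serum, read in PBS / Reagent: labelled fibronectin 24 nM / Dosing: single dose, pinned / Times: 1 h cell attachment, overnight exposure to compound and label / Signal: fluorescence, ex 485 nm, em 525 nm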
FGF22 binding = FGF22 (human) thermal shift binding; Q9HCT0; 1.5% of 340,000 active; activity (Tm shift, normalised), % at 9.99 µM; AID 651658; recombinant FGF22 thermal shift, SYPRO orange fluorescence; percent of sucrose octasulfate shift, DMSO zero;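 active = mean Tm shift, scaled 0 neutral to 100 positive control, at about 1.3% or above, every replicate too, limit read from the data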
PGC1a acetyl inh = PGC1a acetylation modulation, inhibitor mode | U2OS PGC1a acetylation, AlphaScreen anti-acetyl-lysine; with virally co-expressed GCN5 acetyltransferase | inhibition, % at 15.6 µM | 0.17% of 350,000 active | AID 651687;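 active = every replicate shows inhibition of at least 40%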;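 also: 0% = neutral control wells and 100% = positive control wells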
ERAP1 inh = blocks human ERAP1 aminopeptidase activity; 0.15% of 340,000 active; inhibition, % at 10.7 µM; recombinant ERAP1, Leu-AMC fluorescence, 60 min; Q9NZ08;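 active = mean replicate inhibition of at least 30%, or all replicates individually reaching that 30% level; inactive = mean below 30% and not every replicate reaching it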;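 also: 0% = neutral control wells and 100% = L-leucinethiol positive control wells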
Target sequence (Q9NZ08 whole entry, looked up): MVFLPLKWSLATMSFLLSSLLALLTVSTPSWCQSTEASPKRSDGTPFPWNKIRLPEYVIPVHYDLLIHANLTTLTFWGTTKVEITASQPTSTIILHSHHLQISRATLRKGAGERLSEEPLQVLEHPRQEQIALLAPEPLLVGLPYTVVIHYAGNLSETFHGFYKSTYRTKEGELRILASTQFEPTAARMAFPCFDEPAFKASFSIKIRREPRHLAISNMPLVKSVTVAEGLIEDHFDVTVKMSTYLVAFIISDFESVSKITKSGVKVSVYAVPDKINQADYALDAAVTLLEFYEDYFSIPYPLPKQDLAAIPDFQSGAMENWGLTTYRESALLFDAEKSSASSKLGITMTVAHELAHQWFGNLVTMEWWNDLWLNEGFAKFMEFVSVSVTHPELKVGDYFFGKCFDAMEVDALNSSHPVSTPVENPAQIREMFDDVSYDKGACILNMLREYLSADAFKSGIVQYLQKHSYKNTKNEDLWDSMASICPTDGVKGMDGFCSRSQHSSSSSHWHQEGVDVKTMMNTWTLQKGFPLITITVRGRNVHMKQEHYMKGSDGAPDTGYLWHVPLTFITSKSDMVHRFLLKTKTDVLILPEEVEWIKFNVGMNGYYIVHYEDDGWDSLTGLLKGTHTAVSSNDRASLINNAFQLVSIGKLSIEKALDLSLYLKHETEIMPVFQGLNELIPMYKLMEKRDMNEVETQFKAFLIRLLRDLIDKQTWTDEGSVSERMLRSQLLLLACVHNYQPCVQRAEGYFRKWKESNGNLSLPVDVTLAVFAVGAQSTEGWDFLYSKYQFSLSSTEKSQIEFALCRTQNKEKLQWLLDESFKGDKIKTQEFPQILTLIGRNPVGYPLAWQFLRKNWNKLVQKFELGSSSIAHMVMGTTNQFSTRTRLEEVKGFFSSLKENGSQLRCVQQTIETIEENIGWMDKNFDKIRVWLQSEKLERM
SIRT5 block = sirtuin-5 (human) deacylase inhibition | Q9NXA8 | Purified SirT5, succinyl-peptide AMC, trypsin-coupled fluorescence | inhibition, % at 15 µM | 1.1% of 330,000 active | AID 652115; in the data active = inhibition above about 15%
Starred values were filed as active, the others as inactive; ? = inconclusive; nt = not tested or not shown; ! = not confirmed by another sample.

SMILES	FN deposition inh	FGF22 binding	PGC1a acetyl inh	ERAP1 inh	SIRT5 block
COc1ccc(NC(=O)N(C)C[C@@H]2OCCCC[C@H](C)Oc3ccc(NS(=O)(=O)c4c(C)noc4C)cc3C(=O)N([C@@H](C)CO)C[C@H]2C)cc1	nt	nt	1.4	0.8	-1.6
COC(=O)c1cc(NC(=O)c2cccs2)ccc1N1CCOCC1	1.0	43.3*	0.4	-0.6	1.7
COc1ccc2c3c([nH]c2c1)[C@H](CO)N(C(=O)Nc1ccccc1F)CC31CN(C(=O)C2CC2)C1	nt	0.0	-8.8	nt	nt
NC(=O)NC(CC(=O)NCCc1ccccn1)c1ccccc1Cl (stereo not given)	3.8	0.0	6.8	0.1	6.9
c1ccn(-c2ncnc3sc4c(c23)CCCC4)c1	nt	nt	5.1	nt	nt
Cc1noc(C)c1C(=O)N1CCC1(C)C(=O)NS(=O)(=O)Cc1cccc(Cl)c1 (stereo not given)	-0.5	43.9*	3.9	6.3	nt
Cc1ccc(-c2ccc([C@@H]3[C@@H](CO)N4C(=O)CN(C(=O)Cc5ccccn5)C[C@@H]34)cc2)cc1	nt	nt	0.5	nt	1.7
Cc1nc(N2CCN(C)CC2)[nH]c(=O)c1Cc1cccc2ccccc12	-1.8	nt	-15.7	nt	nt
CO[C@H](CN(C)Cc1nccs1)[C@@H](C)CN([C@@H](C)CO)S(=O)(=O)c1ccc(C)cc1	11.8	0.3	0.4	0.9	19.3*
COCCNC(=O)/C(C#N)=C/c1ccc(O)c([N+](=O)[O-])c1	-0.3	43.2*	nt	9.5	-0.2
C[C@@H]1CN([C@@H](C)CO)S(=O)(=O)c2ccc(/C=C/c3ccccc3)cc2O[C@@H]1CN(C)C(=O)CN1CCOCC1	nt	0.0	-3.2	2.9	0.9
CC(C)CC#Cc1ccc2c(c1)O[C@H](CN(C)C(=O)C1CCCCC1)[C@@H](C)CN([C@H](C)CO)S2(=O)=O	-9.4	0.0	11.3	-0.9	21.5*
O=C(NCC[C@H]1CC[C@@H](NC(=O)Nc2cc(F)ccc2F)[C@@H](CO)O1)Nc1ccc(F)cc1	nt	-0.1	9.5	-0.1	-6.6
CN(C(=O)c1cccc(NC(=O)Cc2ccc(NC(=O)C3CCN(C(=O)C4CCC4)CC3)cc2)c1)C1CC1	-0.3	-0.4	1.2	-0.4	23.3*
Cn1c(CCC(=O)Nc2cc(S(C)(=O)=O)ccc2Cl)nc2cc(S(=O)(=O)N3CCOCC3)ccc21	5.9	-0.1	4.9	62.6*	7.2
CC(C)C[C@H](NC(=O)c1nc[nH]c1C(=O)NC1CCNCC1)C(=O)OC(C)(C)C	2.0	0.2	-32.2	-2.7	17.5*
CC(C)NC(=O)N(C)C[C@@H]1Oc2ccc(NC(=O)Nc3ccc(C(F)(F)F)cc3)cc2C(=O)N([C@H](C)CO)C[C@@H]1C	nt	-3.6	3.7	-2.9	nt
O=C(O)/C=C/C(=O)Nc1ccc(Cc2ccc(NC(=O)/C=C/C(=O)O)cc2)cc1	-42.0	0.8	nt	4.0	21.8*
COc1ccccc1NC(=O)COC(=O)c1ccc(S(=O)(=O)N2CCCCCC2)cc1	-6.9	43.2*	nt	0.5	nt
CCOC(=O)CSc1ccc(C(=O)Nc2ccc(OC)cc2)cn1	-14.9	43.2*	-1.1	1.3	-1.6
C[C@H](CO)N1C[C@H](C)[C@@H](CN(C)C(=O)Nc2ccc(C(F)(F)F)cc2)Oc2ccc(NC(=O)CCC(F)(F)F)cc2CC1=O	-1.7	0.2	-2.0	nt	nt
CC=Cc1ccc2n(c1=O)C[C@H]1[C@H](CO)[C@@H](C(=O)NCc3ccccc3)N(C)[C@@H]21 (mixture of isomers)	nt	16.6*	nt	0.1	14.9
CC(C)NC(=O)Nc1cccc2c1O[C@H](CN(C)C(=O)NC1CCCCC1)[C@@H](C)CN([C@@H](C)CO)C2=O	nt	-0.1	-3.3	3.8	-0.7
O=C(NC1CCCCC1)C(c1ccccc1)n1c(=O)c(-c2cc3ccccc3[nH]2)nc2ccccc21 (stereo not given)	14.3	35.4*	nt	-0.8	nt
CN(C)C(=O)c1ccc(NC(=O)c2ccc(-c3ccc(Cl)cc3)o2)cc1	1.2	1.8*	-5.8	-6.7	14.3
SMILES	FN deposition inh	FGF22 binding	PGC1a acetyl inh	ERAP1 inh	SIRT5 block
O=C(Nc1ccc(N2CCOCC2)c(F)c1)c1cccs1	nt	0.1	2.7	3.0	2.2
COc1ccc(CN2[C@@H](CO)[C@@H]3c4ccccc4N(C(=O)c4ccccc4)C[C@@H]32)cc1	-1.3	-0.3	-16.4	-2.4	0.0
COc1ccc(OC)c(NC(=O)CSc2nnc(CNC(=O)c3cccs3)o2)c1	3.1	0.0	3.0	-4.4	21.2*
CCCCCCCCCCCCCCCC(=O)NCCO	-2.3	-0.2	3.6	1.6	-3.8
CC1CCCN(Cc2c(O)ccc3c4c(c(=O)oc23)CCCC4)C1 (stereo not given)	31.1*	0.1	?	nt	-132.2
CC12CCC(=O)N1C(C(=O)Nc1nc(-c3ccc(F)cc3)cs1)CS2 (stereo not given)	-0.4	-0.3	nt	-1.1	-2.9
COc1ccc2c3c(n(C)c2c1)[C@H](CO)N(CC1CC1)CC31CCN(Cc2ccc(F)cc2)CC1	nt	-0.1	-20.1	0.8	-1.2
CCCNC(=O)C[C@H]1CC[C@H]2[C@H](COc3ccc(NC(=O)NC(C)C)cc3C(=O)N2C)O1	-19.3	0.1	-1.3	0.3	-1.9
CC(=O)N(c1ccccc1)c1ccc([N+](=O)[O-])cc1[N+](=O)[O-]	13.1	nt	4.2	nt	nt
CCCCCCCCCCCCCCCC(O)C[N+](C)(C)CCO (stereo not given)	4.2	0.0	nt	50.3*	7.8
O=C(/C=C/c1ccco1)N1CCCC(c2ccccc2)C1 (stereo not given)	-9.6	43.5*	nt	-7.2	-0.3
Cc1ccc(S(=O)(=O)Nc2ccc3c(c2)CC(=O)N([C@@H](C)CO)C[C@@H](C)[C@H](CN(C)C(=O)Nc2ccccc2)O3)cc1	nt	-0.5	1.2	1.6	2.1
NC(=O)CC(NC(=O)Cc1ccc(Br)cc1)c1ccc(NCc2ccc(F)cc2)c([N+](=O)[O-])c1 (stereo not given)	16.8	43.6*	nt	4.4	4.8
O=C(C1CCCC1)N1C[C@@H]2N[C@H](C1)C2c1ccc(-c2ccccc2F)cc1 (stereo not given in full)	1.6	nt	-1.0	1.3	25.2*!
CC(C)N=C(NC#N)SCc1ccc(F)cc1	nt	nt	0.5	nt	nt
